# Measurements gathered from unrelated publications.
# Protocols differ between the studies behind these lines.
# Target: Adenosine receptor A2a (ADORA2A, Homo sapiens, UniProt P29274)
SMILES,effect on,technique,tested at,endpoint,value
c1ccc(C(NCCNC(c2ccccc2)c2ccccc2)c2ccccc2)cc1,cell-free assay,,10 µM,inhibition,12%
COCc1c(-c2cc3cc(C)cc(OC)c3s2)c2c(N)ncnn2c1CN1CCNC(=O)C1,ligand displacement,radioligand,10 µM,inhibition,7%
COc1ccc(S(=O)(=O)N2CCCCC2)cc1C,ligand displacement,radioligand,10 µM,inhibition,< 30%
O=c1ccc2ccccc2o1,ligand displacement,radioligand,10 µM,inhibition,-4.26%
CC(C)Cn1cnc2c(N)nc3ccccc3c21,ligand displacement,radioligand,10 µM,inhibition,89%
OC[C@@]12C[C@@H]1[C@@H](n1cnc3c(NC(C4CCCC4)C4CCCC4)nc(Cl)nc31)[C@H](O)[C@@H]2O,ligand displacement,radioligand,10 µM,inhibition,24%
CC(C)N1CCC[C@H]1CNC(=O)c1cn(C2CCCC2)c(=O)c2c1c1ccccc1n2C,ligand displacement,radioligand,10 µM,inhibition,6%
OC[C@@]12C[C@@H]1[C@@H](n1cnc3c(NC(C4CCCC4)C4CCCC4)nc(Cl)cc31)[C@H](O)[C@@H]2O,ligand displacement,radioligand,10 µM,inhibition,-12%
CCN(CC)CCCC[C@H](NC(=O)[C@H](CC(C)C)NC(=O)[C@H](C)NC(=O)[C@H](Cc1ccccc1)NC(=O)c1ccc(C(C)(C)C)cc1)C(=O)N[C@@H](CO)C(=O)OC,ligand displacement,radioligand,10 µM,remaining binding,102%
Clc1ccc2c(C3CCN(CCc4c[nH]c5ccccc45)CC3)c[nH]c2c1,ligand displacement,radioligand,10 µM,inhibition,-12%
C[C@H](C(=O)N[C@H]1COc2ccccc2[C@@H]1S(C)(=O)=O)c1ccc(F)cc1,cell-free assay,,10 µM,inhibition,1%
O=C(Nc1cccnn1)N1CCN([C@@H]2CCOc3cc(C(F)(F)F)ccc32)CC1,ligand displacement,,20 µM,inhibition,15%
Nc1ncc(-c2nc(N3CCOCC3)nc(N3CCOCC3)n2)c(C(F)F)n1,cell-free assay,radioligand,10 µM,remaining signal,93.3%
